The nature of assay [1]: Antiinflammatory activity in human neutrophils assessed as inhibition of IL8-induced chemotaxis preincubated for 10 mins. Format: functional, cell-based. Conditions: Neutrophil. An outline of the steps: (§1)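 Neutrophils from healthy donors' blood, isolated by dextran sedimentation, Ficoll–Paque centrifugation and hypotonic red-cell lysis, held in KRPG pH 7.4 at room temperature. Cells preincubated with compound 10 min. 48-well microchemotaxis chamber; compound in the upper compartment at 10^-12 to 10^-6 M in KRPG with 1 mg/mL BSA. Attractant in the lower compartment: fMLP-OMe 10 nM or CXCL8/IL8 1 nM.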

Assay [2] is described as follows: Antiinflammatory activity in human neutrophils assessed as inhibition of fMLP-OMe-induced chemotaxis preincubated for 10 mins. Format: functional, cell-based. Conditions: Neutrophil. An outline of the steps: as §1
Assay [3] is filed under the species Homo sapiens. In words: Induction of Akt phosphorylation in fMLP-OMe-stimulated human neutrophils.
The species named for assay [4] is Homo sapiens. In words: Induction of Akt phosphorylation in IL8-stimulated human neutrophils.

In ChEMBL document CHEMBL1926579, “N-Aryl-2-phenyl-2,3-dihydro-imidazo[1,2-b]pyrazole-1-carboxamides 7-substituted strongly inhibiting both fMLP-OMe- and IL-8-induced human neutrophil chemotaxis” (Eur J Med Chem, 2012) one finds IC50 and Activity data, which are given here for 18 compounds.

Molecules are shown by their SMILES. pIC50: −log10 of the molar value. The source made the active and inactive calls. The rule behind the calls is not given here.

By pIC50 is commonly meant the negative decadic logarithm of the IC50, by convention in mol/L. For the compound `O=C(Nc1ccccc1F)N1c2ccnn2CC1c1ccccc1` (stereo not drawn), the pIC50 in assay [1] is under 6.00; in assay [2], 8.27.

For `NC(=O)c1cnn2c1N(C(=O)Nc1ccccc1F)C(c1ccccc1)C2` (stereo not drawn), the pIC50 in assay [1] was 8.21; in assay [2], under 6.00.

Consider `CCOC(=O)c1cnn2c1N(C(=O)Nc1cccc3ccccc13)C(c1ccccc1)C2` (stereo not drawn), for which the pIC50 in assay [1] was 6.69; in assay [2], 7.86.

In the case of `O=C(Nc1cccc2ccccc12)N1c2ccnn2CC1c1ccccc1` (stereo not drawn), the pIC50 in assay [1] and in assay [2] was under 6.00 each time.

Turning to `O=C(c1cnn2c1N(C(=O)Nc1cccc(F)c1)C(c1ccccc1)C2)N1CCCCC1` (stereo not drawn), the pIC50 is 8.92 in assay [1] and 8.26 in assay [2].

On to `CCOC(=O)c1cnn2c1N(C(=O)Nc1ccccc1F)C(c1ccccc1)C2` (stereo not drawn), for which the values for the pIC50 in assay [1] and in assay [2] were 8.12 and 6.94, respectively.

For `O=C(Nc1cccc(F)c1)N1c2ccnn2CC1c1ccccc1` (stereo not drawn), the pIC50 is under 6.00 in assay [1] and 7.92 in assay [2].

With `O=C(NC1CC1)c1cnn2c1N(C(=O)Nc1cccc(F)c1)C(c1ccccc1)C2` (stereo not drawn), the pIC50 in assay [1] was under 6.00; in assay [2] it was 6.86.

On to `O=C(c1cnn2c1N(C(=O)Nc1ccccc1)C(c1ccccc1)C2)N1CCCCC1` (stereo not drawn), for which the results for the pIC50 in assay [1] and in assay [2] were under 6.00 and 6.01, respectively.

Turning to `NC(=O)c1cnn2c1N(C(=O)Nc1ccc(F)cc1)C(c1ccccc1)C2` (stereo not drawn), the pIC50 is 6.32 in assay [1] and 7.94 in assay [2].

In the case of `O=C(Nc1ccccc1)N1c2ccnn2CC1c1ccccc1` (stereo not drawn), the results for the pIC50 in assay [1] and in assay [2] were under 6.00 and 8.32, respectively.

For `NC(=O)c1cnn2c1N(C(=O)Nc1cccc3ccccc13)C(c1ccccc1)C2` (stereo not drawn), the pIC50 in assay [1] was under 6.00; in assay [2], 6.96.

Consider `CCOC(=O)c1cnn2c1N(C(=O)Nc1ccccc1)C(c1ccccc1)C2` (stereo not drawn), for which the results for the pIC50 in assay [1] and in assay [2] were under 6.00 and 7.01, respectively.

Regarding `O=C(NC1CC1)c1cnn2c1N(C(=O)Nc1ccccc1)C(c1ccccc1)C2` (stereo not drawn), the pIC50 in assay [1] was 7.88; in assay [2], 6.91.

As to `NC(=O)c1cnn2c1N(C(=O)Nc1cccc(F)c1)C(c1ccccc1)C2` (stereo not drawn), the result in the assay listed under Homo sapiens [3] and in the assay listed under Homo sapiens [4] was inactive. Further, the pIC50 is 8.92 in assay [1] and 8.41 in assay [2].

For `CCOC(=O)c1cnn2c1N(C(=O)Nc1ccc(F)cc1)C(c1ccccc1)C2` (stereo not drawn), the pIC50 in assay [1] is under 6.00; in assay [2], 7.99.

Regarding `CCOC(=O)c1cnn2c1N(C(=O)Nc1cccc(F)c1)C(c1ccccc1)C2` (stereo not drawn), the pIC50 in assay [1] is 6.95; in assay [2] it was 8.04.

With `O=C(Nc1ccc(F)cc1)N1c2ccnn2CC1c1ccccc1` (stereo not drawn), the pIC50 in assay [1] is under 6.00; in assay [2], 7.02.
